Screening results (PubChem)
Hits are enriched below; roughly 1.9% of the tested compounds scored in any of these assays.
M4 ag = agonists of human muscarinic M4 receptor (CHRM4). P08173. CHO-K1 hM4/Gqi5, Fluo-8 calcium fluorescence; vehicle 0%, full acetylcholine response 100%. activation, % at 3 µM. 360,000 tested, 0.14% active;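 active means activation above the run mean over all test wells plus 3 SD, cut at about 32% in these data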;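 further: peak over basal fluorescence ratio per well then scaled between controls; 0% = DMSO wells and 100% = acetylcholine at EC100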
Target sequence (P08173 whole entry, looked up): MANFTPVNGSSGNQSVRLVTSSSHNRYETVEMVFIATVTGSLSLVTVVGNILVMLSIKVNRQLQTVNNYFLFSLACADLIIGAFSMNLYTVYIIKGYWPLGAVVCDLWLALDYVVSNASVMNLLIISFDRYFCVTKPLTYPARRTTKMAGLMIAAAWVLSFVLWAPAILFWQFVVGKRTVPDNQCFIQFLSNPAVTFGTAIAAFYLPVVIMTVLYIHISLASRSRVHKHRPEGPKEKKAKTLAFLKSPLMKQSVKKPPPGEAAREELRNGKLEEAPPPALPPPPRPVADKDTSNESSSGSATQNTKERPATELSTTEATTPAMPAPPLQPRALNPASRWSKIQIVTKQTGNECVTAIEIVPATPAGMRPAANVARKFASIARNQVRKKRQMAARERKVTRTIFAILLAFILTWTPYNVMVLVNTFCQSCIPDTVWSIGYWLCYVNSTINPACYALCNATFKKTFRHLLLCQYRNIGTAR
CHRM5 PAM = CHRM5 positive allosteric modulation. activation, % at 3 µM. AID 624038. 360,000 tested, 0.3% active. CHO-K1 hM5, Fluo-8 calcium, ACh EC20 PAM; 0% = ACh EC20, 100% = ACh EC100. P08912;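 active means activation above the run cutoff, the mean activation of all test compounds plus 3 SD, cut at about 18% in these data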
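System: CHO-K1 cell line with stable human muscarinic M5 receptor expression | Also added: EC20 acetylcholine as agonist stimulus | Compound: One concentration, 3 µM final (nominal) | Timing: Fluo-8 loading 80 min at 37 °C plus 30 min room temperature | Measured by: Fluo-8 calcium dye fluorescence, kinetic read | Read-out basis: % activation, ACh-normalized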
CHRM5 antagonist = antagonists of human muscarinic M5 receptor (CHRM5); P08912; inhibition, % at 3 µM; 360,000 tested, 0.59% active; CHO-hM5 cells, Fluo-8 calcium fluorescence, ACh EC80;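 active means inhibition above a per-plate cutoff, the mean of that plate's test compounds plus 3 SD, cut at about 27% in these data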;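 further: 0% = acetylcholine EC80 with DMSO and 100% = DMSO without agonist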
CHRM5 agonist = CHRM5 agonism in calcium assay. 360,000 tested, 0.19% active. activation, % at 3 µM. CHO-K1 hM5 cells, Fluo-8 calcium fluorescence; 0% DMSO wells, 100% maximal acetylcholine response;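 active means activation above the run's mean over test compounds plus 3 SD, cut at about 23% in these data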;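 further: signal is peak over basal fluorescence ratio across the kinetic read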
M4 PAM = potentiates acetylcholine response at human M4 receptor. P08173. CHO-K1 hM4/Gqi5, Fluo-8 calcium fluorescence, ACh EC20; 0% = ACh EC20, 100% = maximal ACh. activation, % at 3 µM. 360,000 tested, 0.4% active;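 active means activation above its plate's cutoff, the mean activation of sample wells plus 3 SD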
M4 antag = CHRM4 antagonism in calcium assay. P08173. 360,000 tested, 0.73% active. AID 624125. CHO-hM4 cells, ACh EC80, Fluo-8 calcium fluorescence. inhibition, % at 3 µM;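 active means inhibition above its plate's cutoff, the mean inhibition of sample wells plus 3 SD, cut at about 27% in these data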;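 further: 0% = acetylcholine EC80 with DMSO and 100% = DMSO without agonist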
An asterisk follows results filed as active; ! = not active in a repeat.

SMILES	M4 ag	CHRM5 PAM	CHRM5 antagonist	CHRM5 agonist	M4 PAM	M4 antag
COc1ccc2[nH]c(=O)c(CNC3CCCCC3)cc2c1	2	23*	-1	2	23*	-22
CN1OC[C@@H]2CN(Cc3cc(Cl)cc(Cl)c3)[C@H](c3cccc(-c4ccccc4)c3)C[C@@H]21	1	-4	3	3	-5	7
C(=N\c1nc2ccccc2n1CCN1CCCCC1)/c1ccc2c(c1)OCO2	1	23*	-4	-3	10	6
CN1C(=O)CSC1=Nc1cccc(C(=O)O)c1	2	3	6	-4	0	4
COc1ccc2c(c1)OC[C@H]1[C@H]2N2C(=O)c3cc(F)ccc3NC(=O)[C@@]2(C)[C@H]1c1ccccc1	4	-27	12	-6	-15	57*
CC[C@]12c3[nH]c4ccccc4c3CCN1C(=O)C(CC(=O)NCC13CC4CC(CC(C4)C1)C3)C[C@@H]2C(=O)N1CCN(C(=O)c2ccco2)CC1 (stereo partly specified)	6	-2	13	0	-17	33*
O=C(Nc1cccnc1)OCc1ccccc1	2	-2	-37	9	2	-1
CCCCCCCCCCCCCCCC[n+]1cccc(C(=O)N(CC)CC)c1	1	-33	43*!	-8	-11	41*
COc1ccc(C(=O)CCC(C)(C)[N+](=O)[O-])cc1	1	-1	4	1	-7	5
Cn1c(SCC(=O)N2CCOCC2)nc2c(c1=O)SCC2	0	0	11	-2	-1	5
CCOC(=O)C1(CCOc2ccccc2)CCN(Cc2ccc(OCCO)cc2)CC1	3	-5	3	-20	-5	1
Cc1cccc(NC(=O)CCNS(=O)(=O)c2cc(Br)cnc2N)c1C	6	3	5	-3	8	4
COc1cc(C2c3[nH]c4ccccc4c3C[C@H]3C(=O)N(C4CC4)CC(=O)N23)ccc1OC(C)C (stereo partly specified)	7	-3	11	6	-1	4
CN1/C(=C\P(=O)(N(C)C)N(C)C)C(C)(C)c2ccccc21	8	-9	34*	5	-2	20
CCN(CC)CCNC(=O)c1ccc(NC(=O)c2ccc(S(=O)(=O)N3CCCCCC3)cc2)cc1	0	-6	8	-8	-4	-7
COc1ccccc1NC(=O)CN(c1ccccc1)S(=O)(=O)c1ccccc1	2	16	8	-2	-7	-18
c1ccc(-c2cn(-c3ccccc3)c3[n+]2CCS3)cc1	0	-5	8	-5	-16	18
COc1ccc(N(C)S(=O)(=O)c2cccc(C(=O)OCC(=O)c3c(N)n(C)c(=O)n(C)c3=O)c2)cc1	31	-40	19	5	-16	38*
CSc1ccccc1CNc1nc(NCC2CC2)nc2ccsc12	15	-16	30*	3	-11	18
COc1ccc([C@H]2CC(=O)C=C(c3ccc(CNC(=O)OC(C)(C)C)cc3)C2)cc1	25	-39	27	2	-14	28*
CCCc1cc(=O)n2[nH]c(NCc3c(Cl)cccc3Cl)nc2n1	0	3	-2	-8	-1	14
O=C(c1cccs1)N1CCC(c2nc3c(nnn3Cc3c(Cl)cccc3Cl)c(=O)[nH]2)CC1	0	-2	8	-1	-1	6
O=C(Nc1csc([N+](=O)[O-])c1)Nc1ccccc1Cl	25	-35	45*	0	-27	29*
COc1ccc(CCN(C)C(=O)c2cnc(C)cn2)cc1OC	1	-2	9	-3	-2	5
CCCCC1CCC(c2nc(-c3ccccn3)no2)CC1 (stereo unspecified)	-1	2	1	1	18	-1
SMILES	M4 ag	CHRM5 PAM	CHRM5 antagonist	CHRM5 agonist	M4 PAM	M4 antag
O=S(=O)(Nc1ccc(N2CCOCC2)cc1)c1cc(Cl)ccc1Cl	6	18*	12	3	1	-8
COc1ccc(CNC(=O)C2(C)Cc3c(-c4ccc5c(c4)OCO5)ccnc3O2)cc1OC (stereo unspecified)	-2	0	4	-1	6	-8
CN1CCN(CC#CCC(O)(c2ccccc2)c2ccccc2)CC1	1	8	-11	-3	6	0
COc1ccc(Oc2nc3c(c(=O)n(C)c(=O)n3C)n2Cc2ccccc2)cc1	0	12	-6	-2	30*	0
O=C(COC(=O)c1c(F)cccc1Cl)NC(=O)Nc1ccc2c(c1)OCCO2	20	-10	11	9	-3	12
CC[n+]1c(/C=C/N(C)c2ccccc2)n(-c2ccccc2)c2ccc(-c3nc4ccccc4s3)cc21	7	-26	6	-21	-16	58*
O=C1C2CCCCC2C(=O)N1c1ccc(NC2CCN(Cc3ccccc3)CC2)c([N+](=O)[O-])c1 (stereo unspecified)	1	-23	32*	-19	-40	16
CO/N=C/c1ccc(N2CCN(C(=O)c3cccc(C(F)(F)F)c3)CC2)c([N+](=O)[O-])c1	17	-12	6	4	13	28*
C[C@H]1CN(c2ccccc2)C(=O)[C@@H]1CC(=O)Nc1ccc(Br)cc1	12	-10	27*	4	0	0
COc1ccc(-n2c(/C=C(\C)O)nc(=O)c3c(C)cc(C)nc32)cc1	8	0	3	2	34*	17
CCN(CC(=O)Nc1ccc(OC)cc1)C(=O)CN1C(=O)NC(C)(c2ccc3ccccc3c2)C1=O (stereo unspecified)	4	-11	32*	-6	-3	4
COc1cc(C(=O)NCc2ncccc2C)ccc1OC1CCN(C(C)=O)CC1	1	-3	4	-2	-1	-3
CSc1ccc(/C=N/NC(=O)CN2CCN(Cc3ccccc3)CC2)cc1	0	3	1	-3	-15	24
O=c1oc(CCO)cc2ccc(-c3ccc4[nH]ccc4c3)cc12	5	-2	-10	3	5	-4
CCOC(=O)c1ccc(NC(=S)N2CCSC2c2ccc(Br)cc2)cc1 (stereo unspecified)	46*	2	13	14	-8	28*
O=C(Cc1nc2ccccc2[nH]1)c1cccc([N+](=O)[O-])c1	5	-5	11	1	-4	4
CCCCc1ccc(N/C(N)=N/c2nc(C)cc(C)n2)cc1	114*	-30	77*	51*	-18	87*
Cc1c(N2C(=O)SC(CC(=O)O)C2=O)c(=O)n(-c2ccccc2)n1C (stereo unspecified)	1	20*	-2	-3	6	-2
COC(=O)c1ccc(NC(=S)NC2CCCCC2C)cc1 (stereo unspecified)	12	-19	29*	8	-9	-5
Cc1c(CCOC(=O)c2ccccc2)sc[n+]1CC(=O)c1ccc(Br)cc1	1	-18	28*	-6	-16	28*
CCCCN1C(=O)/C(=C/C=C2\SCCN2C)SC1=S	21	-9	21	40*	-7	14
Cn1c(SCCN2CCCC2)nnc1C1CCN(S(=O)(=O)c2cccc(F)c2)CC1	1	-8	13	-8	-16	32*
